Screens as filed in PubChem.
PP1 counter – blocks human PP1-alpha phosphatase, a PP5 counter-screen | purified PP1alpha, OMFP fluorescence | 0.9% of 320,000 active | P62136 | inhibition, % at 6.7 µM;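 active = inhibition above the mean inhibition of all tested compounds plus 3 SD, computed separately for each screening campaign, cut at about 15% in these data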
ZTA DNA inh – counter-screen for EBNA-1 inhibitors: inhibitors of Epstein-Barr virus ZTA; ZTA-DNA binding, fluorescence polarization; inhibition, % at 11 µM; 0.15% of 320,000 active; AID 2234; in the data active = inhibition above about 33%
HCV core dimer – blocks dimerization of HCV core protein; TR-FRET GST/Flag-core106 dimerization, 1536-well; inhibition, % at 5 µM; 0.33% of 300,000 active;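 active = inhibition above the mean of all tested compounds plus 3 SD, set per screening campaign, cut at about 45% in these data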
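Assay system – GST-tagged and Flag-tagged HCV core protein residues 1-106 · Quantity – core106 proteins, GST 13.5 nM and Flag 17 nM · Benchmarks – unlabelled core106 and no-GST-core106 wells · Read-out basis – percent inhibition of core106 dimerization signal · Detection – time-resolved FRET, ex 340 nm, em 617 and 671 nm · Schedule – 4 h at 22.5 °C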
PP5 primary – blocks human protein phosphatase 5 activity. purified PP5c, OMFP substrate fluorescence. inhibition, % at 6.7 µM. 0.18% of 320,000 active;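 active = inhibition above the campaign's mean inhibition across all tested compounds plus 3 SD, cut at about 9.5% in these data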;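 also: 0% = DMSO only and 100% = 100 µM cantharidin control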
Target sequence (P53041 whole entry, looked up): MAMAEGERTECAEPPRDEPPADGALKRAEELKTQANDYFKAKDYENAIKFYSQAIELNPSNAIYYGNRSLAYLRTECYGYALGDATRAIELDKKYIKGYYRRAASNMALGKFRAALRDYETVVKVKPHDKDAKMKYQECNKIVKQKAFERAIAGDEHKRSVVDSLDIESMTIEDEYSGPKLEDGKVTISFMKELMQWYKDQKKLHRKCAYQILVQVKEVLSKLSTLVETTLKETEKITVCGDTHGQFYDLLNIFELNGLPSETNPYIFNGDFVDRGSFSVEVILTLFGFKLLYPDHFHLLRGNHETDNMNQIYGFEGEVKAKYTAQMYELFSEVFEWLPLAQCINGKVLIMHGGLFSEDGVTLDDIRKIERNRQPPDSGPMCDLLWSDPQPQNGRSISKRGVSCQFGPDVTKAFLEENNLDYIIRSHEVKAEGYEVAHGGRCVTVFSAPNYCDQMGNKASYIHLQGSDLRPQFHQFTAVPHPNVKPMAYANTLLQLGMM
EBNA-1 inh – blocks EBNA-1 binding to DNA. inhibition, % at 14.8 µM. EBNA-1 DNA binding, fluorescence polarization. 0.34% of 300,000 active; in the data active = inhibition above about 28%
Active calls of the source: *; · = no result shown. Shown are actives, neighbours in structure and some others; about 1.7% of the full set was active somewhere.

SMILES	PP1 counter	ZTA DNA inh	HCV core dimer	PP5 primary	EBNA-1 inh
Cc1cc(-c2csc(NC(=O)c3cc4ccccc4o3)n2)c(C)n1C	-6	3	74*	1	-4
O=[N+]([O-])c1cc(Cc2ccccc2)cc(C=Nc2ccc(N3CCOCC3)cc2)c1O	9	77*	-7	1	40*
CSc1nc(Oc2ccc(F)cc2)c2ccccc2n1	-1	-11	0	0	0
O=C(Nc1ccc(-n2nncc2-c2ccco2)cc1)c1cc2ccccc2oc1=O	29*	-2	77*	-2	19
CC(C)(C)C(CN1CCCC1)OC(=O)c1ccccc1 (stereo not given)	-5	14	-3	0	-10
C(=C\n1nnc2ccccc21)/c1ccc[nH]1	0	6	-1	-1	-1
COc1cc(/C=N/NC(N)=S)ccc1OCC(=O)Nc1ccc(C)cc1	1	34*	2	3	47*
COc1ccc(NC(=O)CCC(=O)c2ccc(-c3ccccc3)cc2)cc1	16*	9	28	2	-1
CC(Sc1nnc(Nc2ccccc2)s1)C(=O)Nc1nc(-c2ccccc2)cs1 (stereo not given)	1	9	13	0	12
Cc1ccc(-c2ccc(/C=C3\SC(N4CCOCC4)=NC3=O)o2)cc1	4	-10	-1	2	-10
CCc1ccccc1NC(=O)C1CCN(S(=O)(=O)c2ccc3c(c2)N(C(C)=O)CCO3)CC1	0	0	-2	0	2
O=C(CCN1C(=O)c2ccccc2S1(=O)=O)N1CCN(c2cccc(Cl)c2)CC1	-4	-5	4	0	4
COCCOC(=O)c1c(NC(=O)CN(C)c2ccccc2)sc(C(N)=O)c1C	2	-7	4	0	4
COc1cccc(C2Nc3c(F)cc(Br)cc3C3C=CCC32)c1OC (stereo not given)	-3	0	-15	-1	4
Cc1ccc(C)n1-c1ccc(C(=O)/C=C/N(C)C)cc1	16*	-13	19	3	-10
CCn1c(=O)c(C(=O)CN2c3ccccc3CC2C)c(N)n(Cc2ccccc2)c1=O (stereo not given)	16*	-26	43	0	5
CCOC(=O)c1sc(NC(=S)NC(=O)CC(C)C)cc1C	8	-6	71*	5	5
NC(=O)CSc1nc2scc(-c3ccco3)c2c(=O)n1-c1ccccc1	9	-18	19	4	3
Cc1cc(C)n(/N=C/c2ccccc2)c(=O)c1C#N	-4	0	1	2	3
Cc1ccc(S(=O)(=O)N2CCCCC2CCNC(=O)C(=O)NCC2CCCO2)cc1 (stereo not given)	17*	21	0	1	8
O=C(C[n+]1cc(-c2ccc(F)cc2)n2c1CCC2)Nc1nc(-c2ccccc2)cs1	8	-24	-8	1	-5
CN1CCN(S(=O)(=O)c2cccc(C(=O)Oc3cccc(Br)c3)c2)CC1	-5	10	-4	-2	3
Oc1ccccc1N=Nc1nc(-c2ccccc2)c(-c2ccccc2)[nH]1	17*	-6	-15	7	0
COc1ccc(C(=O)N2CCC(c3ccccc3)CC2)c(OC)c1OC	1	6	4	-1	5
Cc1nn(-c2ccccc2)c(Cl)c1/C=C1\SC(=S)NC1=O	9	16	13	3	8
SMILES	PP1 counter	ZTA DNA inh	HCV core dimer	PP5 primary	EBNA-1 inh
Cc1sc(NC(=O)C2CC=CCC2C(=O)O)c(C(=O)OC(C)C)c1C (stereo not given)	-1	32	5	1	18
COc1ccccc1NC(=O)c1cc2ccccc2o/c1=N\O	0	14	2	-1	42*
Cc1ccc(NC(=O)c2ccccc2-c2ccccc2C(=O)O)cc1C	-10	-11	3	2	-10
COC(=O)CCCC1=CC2=CC(=O)C(C)(OC(=O)c3cccs3)C(=O)C2=CN1Cc1ccccc1 (stereo not given)	9	-7	15	3	-3
COc1cccc2c1[C@@H]1CN(CCCCn3c(=O)[nH]c4c(sc5ncc(-c6ccccc6)nc54)c3=O)C[C@@H]1CO2	17*	8	-4	-3	12
Cc1cccc(/C=C/C(=O)c2cc(Br)ccc(=O)c2O)c1	18*	10	3	1	10
CCS(=O)(=O)N1Cc2ccccc2CC1C(=O)Nc1nnc(SCc2c(Cl)cccc2Cl)s1 (stereo not given)	17*	1	21	0	3
O=C(Nc1ccc2[nH]c3c(c2c1)CCCC3)c1ccco1	2	13	47*	2	0
